Measurements collected from several papers.
Each line is one published result; the experiments were not run side by side.
MMP14: Matrix metalloproteinase-14 (MMP14, Homo sapiens, UniProt P50281)
Kir1 channel protein: Kir1 channel protein (Aedes aegypti, UniProt L0EQS9)
PDE11A: Dual 3',5'-cyclic-AMP and -GMP phosphodiesterase 11A (PDE11A, Homo sapiens, UniProt Q9HCR9)
FLT1: Vascular endothelial growth factor receptor 1 (FLT1, Homo sapiens, UniProt P17948)
NTSR1: Neurotensin receptor type 1 (NTSR1, Homo sapiens, UniProt P30989)
ABHD6: Monoacylglycerol lipase ABHD6 (ABHD6, Homo sapiens, UniProt Q9BV23)
BTK: Tyrosine-protein kinase BTK (BTK, Homo sapiens, UniProt Q06187)
CYP2E1: Cytochrome P450 2E1 (CYP2E1, Homo sapiens, UniProt P05181)

Structure (SMILES)	target	assay	test system	setting	IC50
Cn1nc(C(=O)NCc2ccc(C(=O)O)cc2)cc1-c1ccc2[nH]c(-c3cncnc3)cc2c1	MMP14	enzyme activity, inhibitor	–	–	> 20 µM
O=[N+]([O-])c1ccc(N2CCN(S(=O)(=O)c3ccc(F)cc3)CC2)cc1NCc1ccccn1	Kir1 channel protein	ion current, inhibitor, patch clamp	–	–	0.0355 µM
COc1cc(C[C@H]2C(=O)OC[C@@H]2Cc2ccc(OC)c(OC)c2)ccc1O	PDE11A	enzyme activity, inhibitor	–	–	> 20 µM
Cc1noc(-c2cc3cc(-c4nc(C(=O)NCc5ccncc5)[nH]c4C)ccc3[nH]2)n1	MMP14	enzyme activity, inhibitor	–	–	> 20 µM
O=C(c1cc(O)c(O)c([N+](=O)[O-])c1)c1ccccc1F	Catechol O-methyltransferase (COMT, Sus scrofa, UniProt Q99028)	enzyme activity, inhibitor	–	–	0.028 µM
O=[N+]([O-])c1ccc(N2CCN(S(=O)(=O)c3ccc(F)cc3)CC2)cc1NCc1ccncc1	Kir1 channel protein	ion current, inhibitor, patch clamp	–	–	0.0497 µM
Cc1ccc(C(=O)Nc2ccc(Oc3cc4cnn(C)c4cc3-c3cn[nH]c3)c(F)c2)c(=O)n1-c1ccc(F)cc1	FLT1	enzyme activity, inhibitor, radiometric	–	–	0.076 µM
COc1ccc2c(Oc3ccc4c(C(=O)Nc5ccccc5N)cccc4c3)ccnc2c1	RAC-beta serine/threonine-protein kinase (AKT2, Homo sapiens, UniProt P31751)	enzyme activity, inhibitor	–	–	> 0.5 µM
O=S(=O)(c1ccc(F)cc1)N1CCN(c2cccc(NCc3ccncc3)c2)CC1	Kir1 channel protein	ion flux, inhibitor	–	–	4 to 9 µM
Cc1cc(O)cc(C)c1C[C@H](NC(=O)[C@@H]1CCCN1C(=O)[C@H](CCCNC(=N)N)NC(=O)[C@H](CCCNC(=N)N)N(C)C(=O)CNC(=O)[C@@H](CO)NC(=O)CNC(=O)[C@H](Cc1cn(CCNC(=O)[C@H](CCCNC(=N)N)NC(=O)[C@H](CC(C)C)NC(=O)C2OC2C(=O)O)nn1)NC(=O)CN1CCN(CC(=O)O)CCN(CC(=O)O)CCN(CC(=O)O)CC1)C(=O)N[C@H](C(=O)N[C@@H](CC(C)C)C(=O)O)C(C)(C)C (mixture of isomers)	NTSR1	ligand displacement, radioligand	–	–	0.073 µM
CN1CCN(c2ccc(Nc3ncc4cc(C#N)c(=O)n(C5CCCC5)c4n3)cc2)CC1	Receptor tyrosine-protein kinase erbB-4 (ERBB4, Homo sapiens, UniProt Q15303)	enzyme activity, inhibitor	–	–	3.09 µM
Cc1cnc(-c2ccc(-c3ccc(NC(=O)Nc4c(F)cc(F)cc4F)cc3F)c3c2C(=O)NC3)[nH]1	FLT1	enzyme activity, inhibitor	–	–	> 1 µM
Cc1cc(O)cc(C)c1C[C@H](NC(=O)[C@@H]1CCCN1C(=O)[C@H](CCCNC(=N)N)NC(=O)[C@H](CCCNC(=N)N)N(C)C(=O)[C@@H](CCC(N)=O)NC(=O)[C@@H](CCC(N)=O)NC(=O)[C@@H](CCC(N)=O)NC(=O)[C@H](Cc1cn(CCNC(=O)[C@H](CC(C)C)NC(=O)[C@H](CC(C)C)NC(=O)C2OC2C(=O)O)nn1)NC(=O)CN1CCN(CC(=O)O)CCN(CC(=O)O)CCN(CC(=O)O)CC1)C(=O)N[C@H](C(=O)N[C@@H](CC(C)C)C(=O)O)C(C)(C)C (mixture of isomers)	NTSR1	ligand displacement, radioligand	–	–	0.092 µM
O=C(Oc1nsnc1N1CCC2CCCCC2C1)N1CCCCC1 (centres unmarked)	ABHD6	enzyme activity, inhibitor, fluorescence	–	lysate	0.56 µM
O=[N+]([O-])c1ccc(N2CCN(S(=O)(=O)c3ccc(Cl)cc3)CC2)cc1NCc1cccnc1	Kir1 channel protein	ion flux, inhibitor	–	–	1.47 µM
CC/C(=N\NC(=O)C(C)Nc1ccccc1)c1ccc(O)c(C)c1O (centres unmarked)	Ribosomal protein S6 kinase alpha-5 (RPS6KA5, Homo sapiens, UniProt O75582)	enzyme activity, inhibitor	–	–	0.0132 µM
Cn1cc(-c2cc3cc(-c4cc(C(=O)NCc5ccc(C(=O)O)cc5)nn4C)ccc3[nH]2)cn1	MMP14	enzyme activity, inhibitor	–	–	> 20 µM
O=C(Oc1nsnc1N1CCc2ccccc2C1)N1CCCCC1	ABHD6	enzyme activity, inhibitor, fluorescence	–	lysate	0.46 µM
CCC1(c2ccc(C)cc2)C(=O)N(C(=O)OC(C)C)N1C(=O)OC(C)C (centres unmarked)	Prolyl endopeptidase (Mus musculus, UniProt Q9QUR6)	enzyme activity, inhibitor	–	–	4.5 µM

Structure (SMILES)	target	assay	test system	setting	IC50
COc1ccc(-c2nsc(NC(=O)[C@@H]3C[C@H]3C)c2C)cc1	Metabotropic glutamate receptor 8 (GRM8, Homo sapiens, UniProt O00222)	calcium signal, antagonist	–	–	> 12.5 µM
O=C(Nc1cccnc1)N1CCC(Cc2cccc(Oc3ccc(C(F)(F)F)cn3)c2)CC1	Arylacetamide deacetylase (Homo sapiens, UniProt P22760)	enzyme activity, inhibitor	–	–	> 10 µM
COc1ccc(F)cc1C(=O)NCc1ccc(-c2nn([C@@H](C)C(F)(F)F)c(N)c2C(N)=O)cc1	BTK	phosphorylation in cells, inhibitor	–	–	0.0039 µM
O=S(=O)(c1ccc(Cl)cc1)N1CCN(c2cccc(NCc3ccncc3)c2)CC1	Kir1 channel protein	ion flux, inhibitor	–	–	4 to 9 µM
CSc1ccc(/C=C2/C(C)=C(CC(=O)O)c3cc(F)ccc32)cc1	PDE11A	enzyme activity, inhibitor	–	–	> 100 µM
N#CN1C[C@H](n2nc(-c3ccc(Oc4ccc(Cl)cn4)cc3)c(C(N)=O)c2N)CCC12CC2	BTK	enzyme activity, inhibitor	–	–	0.0005 to 0.004 µM
CCc1cc(/C(C)=N/OCc2ccc(C3CCCCC3)c(C(F)(F)F)c2)ccc1CN1CC(C(=O)O)C1	CYP2E1	enzyme activity, inhibitor	human, liver microsomes	20 min	> 0.5 µM
Cc1noc(-c2cc3cc(-c4nc(C(=O)NCc5ccccc5)[nH]c4C)ccc3[nH]2)n1	MMP14	enzyme activity, inhibitor	–	–	> 20 µM
COc1cc2c(NC3CCN(C)CC3)nc(N3CCCN(C)CC3)nc2cc1OCCOCCN(C)C	Lysine-specific demethylase 4E (KDM4E, Homo sapiens, UniProt B2RXH2)	enzyme activity, inhibitor	–	–	> 57 µM
Cc1noc(-c2cc3cc(-c4nc(C(=O)NCc5ccc(=O)[nH]c5)[nH]c4C)ccc3[nH]2)n1	MMP14	enzyme activity, inhibitor	–	–	> 24 µM
CC(C)(C)c1cc(Cc2cc(C(C)(C)C)c(O)c(C(C)(C)C)c2)cc(C(C)(C)C)c1O	Sarcoplasmic/endoplasmic reticulum calcium ATPase 1 (ATP2A1, Oryctolagus cuniculus, UniProt P04191)	ATPase activity, inhibitor, absorbance	–	pH 7.3	17 µM
O=[N+]([O-])c1ccc(N2CCN(S(=O)(=O)c3ccc(F)cc3)CC2)cc1NCc1ccco1	Kir1 channel protein	ion flux, inhibitor	–	–	1.29 µM
O=c1c(O)c(-c2ccc(O)c(O)c2)oc2cc(O)cc(O)c12	CYP2E1	enzyme activity, inhibitor, HPLC	–	–	104 µM
CC[C@H](C)[C@H](NC(C)=O)C(=O)N[C@@H](CCC(=O)O)C(=O)N[C@H](C(=O)N[C@H](C=O)CC(=O)O)[C@@H](C)O	Caspase-4 (Casp4, Mus musculus, UniProt P70343)	enzyme activity, inhibitor	–	–	0.086 µM
C=CC(=O)Nc1cc(Nc2nccc(Nc3cc(Cl)c(F)cc3C(C)(C)O)n2)c(OC)cc1N1CC[C@@H](N(C)C)C1	BTK	enzyme activity, inhibitor	–	with preincubation	0.213 µM
O=[N+]([O-])c1ccc(N2CCN(S(=O)(=O)c3ccc(F)cc3)CC2)cc1NCc1cccnc1	Kir1 channel protein	ion flux, inhibitor	–	–	0.47 µM
Cc1noc(-c2cc3cc(-c4nc(C(=O)NCc5ccccn5)[nH]c4C)ccc3[nH]2)n1	MMP14	enzyme activity, inhibitor	–	–	> 20 µM
N#Cc1ccc(N2CCN(S(=O)(=O)c3ccc(Cl)cc3)CC2)cc1NCc1ccncc1	Kir1 channel protein	ion flux, inhibitor	–	–	0.738 µM
O=C1Nc2cc(Oc3ccc4c(c3)NC(=O)C4=O)ccc2C1=O	Protein-glutamine gamma-glutamyltransferase (TGM2, Homo sapiens, UniProt P21980)	enzyme activity, inhibitor	–	–	30 to 40 µM
